Compounds with a hit are over-represented: about 1.8% of the library has one in this group of screens.
ABHD4 inh = ABHD4 inhibitors, primary screen, biochemical, fluorescence polarization, mouse; (Lyso)-N-acylphosphatidylethanolamine lipase (Mus musculus), Q8VD66; purified mABHD4, FP-Rh probe fluorescence polarization; inhibition, % at 8.92 µM; 370,000 tested, 0.54% active; AID 720543, 2013;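 active = inhibition exceeding the mean over every tested compound plus 3 SD, cut at about 30% in these data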
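Test system: mABHD4 protein; Read-out basis: % inhibition; Incubation: 45 min + 60 min at 25 °C; Repeats: single replicate; Technique: fluorescence polarization with parallel and perpendicular emission, 525/598 nm; Compound: 8.92 µM, single dose; Benchmarks: full inhibition S159A mutant plus DMSO, zero as sample-well median.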
SIAE inh = human SIAE inhibitors, primary screen, biochemical, fluorescence polarization, FP-Rh probe, 1536-well HTS. SIAE FP-Rh probe binding. inhibition, % at 9.66 µM. 370,000 tested, 0.69% active;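 active = inhibition above a cutoff: mean of compounds within the control limits plus 3 SD of those, cut at about 17% in these data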
Target sequence (Q9HAT2 whole entry, looked up): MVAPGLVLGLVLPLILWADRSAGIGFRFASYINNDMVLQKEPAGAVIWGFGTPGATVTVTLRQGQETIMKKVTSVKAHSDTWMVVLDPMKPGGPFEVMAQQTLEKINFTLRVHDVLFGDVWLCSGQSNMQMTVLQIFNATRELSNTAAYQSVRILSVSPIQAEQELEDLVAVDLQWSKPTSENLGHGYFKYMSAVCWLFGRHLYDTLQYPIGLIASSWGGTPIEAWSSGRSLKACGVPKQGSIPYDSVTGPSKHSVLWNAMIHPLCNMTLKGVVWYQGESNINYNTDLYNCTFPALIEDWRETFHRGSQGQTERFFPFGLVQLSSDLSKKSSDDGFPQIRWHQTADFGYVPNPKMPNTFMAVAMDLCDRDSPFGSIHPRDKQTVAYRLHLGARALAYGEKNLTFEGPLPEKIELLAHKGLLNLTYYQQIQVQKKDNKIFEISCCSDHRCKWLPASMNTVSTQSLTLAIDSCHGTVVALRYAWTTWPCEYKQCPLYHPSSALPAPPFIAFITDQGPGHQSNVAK
PME-1 inh = PME-1 inhibitors via competitive probe labeling, primary screen, biochemical, fluorescence polarization, FP-Rh probe, HTS | AID 2130, 2009 | Protein phosphatase methylesterase 1 (Homo sapiens), Q9Y570 | inhibition, % at 5.9 µM | 320,000 tested, 0.53% active | recombinant PME-1;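 active = inhibition above the campaign mean of all compounds plus 3 SD, cut at about 26% in these data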;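 also: competitive labeling of PME-1 active site by serine hydrolase directed probe; inhibitors block probe labeling so polarization falls and inhibition rises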
TCR-CD3 inh = inhibitors of human TCR-CD3 interaction, primary screen, biochemical, fluorescence, TAMRA-labeled TCR probe. T-cell receptor (TCR). 360,000 tested, 0.37% active. inhibition, % at 9.4 µM; in the data active = inhibition above about 19%;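 also: recombinant mutant TCR 2C K166C tagged with TAMRA read by polarization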
Fam108B counter = mouse Fam108B serine hydrolase inhibitors, primary screen, counter-screen for RBBP9 inhibitor project, biochemical, fluorescence polarization; recombinant Fam108B, FP-Rh probe fluorescence polarization; inhibition, % at 9.51 µM; 300,000 tested, 0.33% active;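 active = inhibition above the screen mean inhibition plus 3 SD, computed separately per campaign, cut at about 18% in these data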;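 also: inhibitors lower polarization as less probe binds the enzyme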
HTRA1 inhibitor = HTRA1 serine protease inhibitors, primary screen, biochemical, fluorescence polarization, HTS | 340,000 tested, 0.5% active | Q92743 | inhibition, % at 5.96 µM | recombinant HTRA1, FP-rhodamine activity-based probe; in the data active = inhibition above about 36%
Fam108b confirm = mouse Fam108b serine hydrolase inhibitors, confirmation, counter-screen for RBBP9 inhibitor project, biochemical, fluorescence polarization, triplicate; shares compounds with Fam108B counter; recombinant Fam108b, FP-Rh probe fluorescence polarization; 930 tested, 44% active; inhibition, % at 9.51 µM;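 active = inhibition above a limit from the primary screen, the mean over all compounds plus 3 SD, cut at about 19% in these data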;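 also: inhibitors free the probe so polarization falls as inhibition rises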
Fam108b ABPP HTS = inhibition of mouse Fam108b by HTS hits, late-stage follow-up, biochemical, gel-based ABPP, soluble recombinant form; 260 tested, 44% active; AID 588649, 2011; fluorophosphonate probe; inhibition, % at 20 µM; shares compounds with Fam108B counter; in the data active = inhibition above about 40%
Each line names hits and unclear results; the compound was inactive in the other large screens (follow-up assays come after a bar, where shown).

Clc1ccc(C2Nc3cccc4cccc(c34)N2)cc1	Fam108B counter 27.8 | Fam108b confirm 22.5
Brc1ccc(C2Nc3cccc4cccc(c34)N2)s1	PME-1 inh 33.4, Fam108B counter 42.4 | Fam108b confirm 28.5
C[C@H]1[C@@H](OC(=O)NCCc2c[nH]c3ccccc23)CC[C@@]23CCCN2C(=O)CCC[C@@H]13	none (no result: PME-1 inh, TCR-CD3 inh, Fam108B counter, HTRA1 inhibitor)
COc1cccc(NC(=O)CN(C)C(=O)C2CCN(C(=O)c3ccccc3C)CC2)c1	Fam108B counter 18.8 | Fam108b confirm inactive
Cc1cccc(NC(=O)/C(C#N)=C/c2cccc([N+](=O)[O-])c2)n1	Fam108B counter 24.9 | Fam108b confirm 21.4
CCCNC(=O)C1(C)CCN(C(=O)Cc2ccc(OC)c(OC)c2)C1 (configuration not stated)	none (no result: PME-1 inh, Fam108B counter, HTRA1 inhibitor)
Cc1cccc(NC(=O)/C(C#N)=C/c2ccc(Cl)cc2)n1	Fam108B counter 19.2 | Fam108b confirm inactive
O=C(NCCCN1CCOCC1)c1sc2cc(F)ccc2c1Cl	none
Nc1nnnn1CC(=O)N/N=C/c1cc([N+](=O)[O-])ccc1O	none
CSC1=NSC2=NC(=O)/C(=C\c3coc4ccccc4c3=O)C(=N)N12	Fam108B counter 30.9 | Fam108b confirm 53.6 | Fam108b ABPP HTS inactive
COC(=O)C1=C(C)N(C)C(=NCc2ccc3c(c2)OCO3)NC1c1ccc(Cl)cc1 (configuration not stated)	none (no result: PME-1 inh, Fam108B counter, HTRA1 inhibitor)
O=C(Nc1nc(-c2ccccc2)cs1)c1ccccc1NS(=O)(=O)c1ccc(F)cc1	Fam108B counter 24.0 | Fam108b confirm inactive
CCCCCNC(=O)C(c1cc2ccccc2o1)n1c(=O)c(-c2ccco2)nc2ccccc21 (configuration not stated)	none (no result: PME-1 inh, Fam108B counter, HTRA1 inhibitor)
O=C(NCCc1csc(-c2ccccc2)n1)c1ccc(Br)o1	none
COc1cccc(C(=O)/C=C/Nc2ccc(S(=O)(=O)Nc3cccc(C(C)=O)c3)cc2)c1	Fam108B counter 21.7 | Fam108b confirm inactive
CC1CCN(c2c(NCc3ccc(C(=O)N(C)C4CCCCC4)cc3)c(=O)c2=O)CC1	none
Cc1cc(C(=O)N/N=C/c2cc([N+](=O)[O-])ccc2O)c2ccccc2n1	none
CSc1ccc(C2Nc3cccc4cccc(c34)N2)cc1	PME-1 inh 47.6, Fam108B counter 18.8 | Fam108b confirm inactive
CC(C)CSC1=NSC2=NC(=O)/C(=C\c3coc4ccccc4c3=O)C(=N)N12	Fam108B counter 37.1 | Fam108b confirm 40.5 | Fam108b ABPP HTS inactive
CC(=O)Nc1ccc(S(=O)(=O)NCCC(=O)NC(C)c2cccs2)cc1 (configuration not stated)	none (no result: PME-1 inh, Fam108B counter)
COc1ccc(CN2C(C(=O)NC3CCCC3)CSCCS2(=O)=O)cc1 (configuration not stated)	none (no result: PME-1 inh, TCR-CD3 inh, Fam108B counter, HTRA1 inhibitor)
COc1ccccc1N1CCNC(C)C1=O (configuration not stated)	none
COC(=O)[C@H](C(C)C)N1CCc2nnn(Cc3ccc(C)cc3)c2-c2cc(F)ccc2S1(=O)=O	none (no result: PME-1 inh, TCR-CD3 inh, Fam108B counter, HTRA1 inhibitor)
O=C(c1cc(C2CCCCN2C(=O)OCCF)on1)N1CCOCC1 (configuration not stated)	none (no result: PME-1 inh, Fam108B counter, HTRA1 inhibitor)
Cn1c(SCC(=O)Nc2ccc3c(c2)n(C)c(=O)n3C)nnc1-c1ccncc1	none
Cn1ncc2c(Nc3ccc(Br)cc3)nc(Nc3ccc(Br)cc3)nc21	Fam108B counter 18.9 | Fam108b confirm inactive
C/C(=C\C(=O)c1ccc(Cl)cc1)Nc1ccc(N2CCOCC2)cc1	none
CCC(=O)N1CCc2cc(Br)c(S(=O)(=O)N3CCC(C(=O)NCCCOC(C)C)CC3)cc21	none (no result: PME-1 inh, TCR-CD3 inh, Fam108B counter, HTRA1 inhibitor)
